This note sets out measurements from ChEMBL document CHEMBL1124549, “N-azamonobactams. 2. Synthesis of some N-iminoacetic acid and N-glycyl analogues” (1989).

Converted amounts (≈) assume the structure as drawn.

Common to all, as to type: functional
One assay relates to Providencia stuartii. The assay is described as follows: In vitro antibacterial activity against CMC-83-3 strain of Providencia stuartii. Put shortly: (§1)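 Agar dilution on Mueller-Hinton agar holding 2-fold decreasing drug concentrations. Agar surfaces were spot-inoculated with (1-5) × 10^4 CFU per strain using a replicating device. Plates were incubated 18 h at 35 °C. MIC was recorded as the lowest concentration inhibiting growth of the strain.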

Assay [1] deals with Morganella morganii. Description: In vitro antibacterial activity against CMC-84-38 strain of Morganella morganii. Put shortly: as §1
Assay [2] has as its system Serratia marcescens. Description: In vitro antibacterial activity against MOR-84-41 strain of Serratia marcescens. Put shortly:
as §1

Assay [3] deals with Serratia marcescens. The assay is described as follows: In vitro antibacterial activity against IO-83-63 strain of Serratia marcescens. Put shortly: as §1
Assay [4] relates to Escherichia coli. Description: In vitro antibacterial activity against CMC-84-50 strain of Escherichia coli. The method in brief:
as §1

A short description of assay [5]: In vitro antibacterial activity against IO-83-21 strain of Proteus rettgeri. The following applies: Providencia rettgeri. The method in brief:
as §1

In assay [6] the test system is Morganella morganii. The assay is described as follows: In vitro antibacterial activity against MOR-84-45 strain of Morganella morganii. The method in brief:
as §1

Assay [7] relates to Enterobacter cloacae. Description: In vitro antibacterial activity against VGH-84-39 strain of Enterobacter cloacae.
The test system of assay [8] is Klebsiella pneumoniae. Description: In vitro antibacterial activity against CMC-84-31 strain of Klebsiella pneumoniae. Put shortly: as §1
The test system of assay [9] is Morganella morganii. The assay is described as follows: In vitro antibacterial activity against VGH-84-12 strain of Morganella morganii. The method in brief: as §1
Assay [10] concerns Serratia marcescens. Description: In vitro antibacterial activity against CMC-83-74 strain of Serratia marcescens. The method in brief:
as §1

The test system of assay [11] is Escherichia coli. The assay is described as follows: In vitro antibacterial activity against VGH-84-19 strain of Escherichia coli. Put shortly: as §1
The subject of assay [12] is Klebsiella pneumoniae. Description: In vitro antibacterial activity against MOR-84-24 strain of Klebsiella pneumoniae. Put shortly:
as §1

Assay [13] concerns Enterobacter cloacae. Description: In vitro antibacterial activity against MOR-84-30 strain of Enterobacter cloacae.
The subject of a further assay is Citrobacter koseri. The assay is described as follows: In vitro antibacterial activity against J-82-24 strain of Citrobacter diversus. Put shortly: as §1
For assay [14], the system named is Klebsiella pneumoniae. Description: In vitro antibacterial activity against IO-83-5 strain of Klebsiella pneumoniae. Put shortly: as §1
Assay [15] relates to Enterobacter cloacae. The assay is described as follows: In vitro antibacterial activity against K-84-10 strain of Enterobacter cloacae.
Assay [16] relates to Escherichia coli. The assay is described as follows: In vitro antibacterial activity against ATCC 25922 strain of Escherichia coli. Put shortly:
as §1

In assay [17] the test system is Escherichia coli. Description: In vitro antibacterial activity against MOR-84-20 strain of Escherichia coli. The method in brief:
as §1

For `CO/N=C(/C(=O)NC1CN(/N=C/C(=O)O)C1=O)c1csc(N)n1` (stereo unspecified), the MIC – broadly, the lowest concentration found to suppress growth – in the assay with Providencia stuartii stood at 2 µg/mL (≈ 5.88 µM); against Morganella morganii [1] it was 8 µg/mL (≈ 23.5 µM); in the assay on Serratia marcescens [2], 4 µg/mL (≈ 11.8 µM); with Serratia marcescens [3], 8 µg/mL (≈ 23.5 µM); against Escherichia coli [4], 2 µg/mL (≈ 5.88 µM); in assay [5] it was 0.12 µg/mL (≈ 0.353 µM). For the same molecule, the MIC against Morganella morganii [6] was 16 µg/mL (≈ 47 µM); against Enterobacter cloacae [7], 8 µg/mL (≈ 23.5 µM); with Klebsiella pneumoniae [8] it was 2 µg/mL (≈ 5.88 µM); in the assay on Morganella morganii [9], 4 µg/mL (≈ 11.8 µM); with Serratia marcescens [10], 16 µg/mL (≈ 47 µM); against Escherichia coli [11], 2 µg/mL (≈ 5.88 µM). In addition, the MIC against Klebsiella pneumoniae [12] amounted to 8 µg/mL (≈ 23.5 µM); in the assay with Enterobacter cloacae [13] it was 32 µg/mL (≈ 94 µM); with Citrobacter koseri it was 4 µg/mL (≈ 11.8 µM); against Klebsiella pneumoniae [14], 4 µg/mL (≈ 11.8 µM); against Enterobacter cloacae [15], 4 µg/mL (≈ 11.8 µM); with Escherichia coli [16] it was 8 µg/mL (≈ 23.5 µM). In the assay with Escherichia coli [17], this molecule registered an MIC of 2 µg/mL (≈ 5.88 µM).
As for `CO/N=C(/C(=O)NC1CN(NCC(=O)O)C1=O)c1csc(N)n1` (stereo unspecified), the MIC was greater than 128 µg/mL in the assay on Providencia stuartii; greater than 128 µg/mL against Morganella morganii [1]; greater than 128 µg/mL against Serratia marcescens [2]; greater than 128 µg/mL with Serratia marcescens [3]; greater than 128 µg/mL in the assay with Escherichia coli [4]; 64 µg/mL (≈ 187 µM) in assay [5]. Further, the MIC against Morganella morganii [6], against Enterobacter cloacae [7], against Klebsiella pneumoniae [8], against Morganella morganii [9], in the assay on Serratia marcescens [10] and against Escherichia coli [11] was greater than 128 µg/mL each time. For the same molecule, the MIC against Klebsiella pneumoniae [12], with Enterobacter cloacae [13], in the assay with Citrobacter koseri, in the assay on Klebsiella pneumoniae [14], against Enterobacter cloacae [15] and against Escherichia coli [16] was greater than 128 µg/mL each time. Also, the MIC in the assay with Escherichia coli [17] is greater than 128 µg/mL.
As to `C=CCOC(=O)CNN1CC(NC(=O)/C(=N/OC)c2csc(N)n2)C1=O` (stereo unspecified), the MIC against Providencia stuartii was determined as 32 µg/mL (≈ 83.7 µM); with Morganella morganii [1], 32 µg/mL (≈ 83.7 µM); against Serratia marcescens [2] it was 32 µg/mL (≈ 83.7 µM); against Serratia marcescens [3] it was 32 µg/mL (≈ 83.7 µM); in the assay on Escherichia coli [4], 4 µg/mL (≈ 10.5 µM); in [5] it was 0.5 µg/mL (≈ 1.31 µM). Besides, the MIC amounted to 128 µg/mL (≈ 335 µM) against Morganella morganii [6]; 16 µg/mL (≈ 41.8 µM) against Enterobacter cloacae [7]; 8 µg/mL (≈ 20.9 µM) with Klebsiella pneumoniae [8]; 64 µg/mL (≈ 167 µM) against Morganella morganii [9]; 128 µg/mL (≈ 335 µM) in the assay with Serratia marcescens [10]; 8 µg/mL (≈ 20.9 µM) against Escherichia coli [11]. Besides, the MIC against Klebsiella pneumoniae [12] amounted to 16 µg/mL (≈ 41.8 µM); against Enterobacter cloacae [13], 64 µg/mL (≈ 167 µM); against Citrobacter koseri it was 16 µg/mL (≈ 41.8 µM); with Klebsiella pneumoniae [14], 8 µg/mL (≈ 20.9 µM); in the assay on Enterobacter cloacae [15], 8 µg/mL (≈ 20.9 µM); with Escherichia coli [16], 8 µg/mL (≈ 20.9 µM). For the same molecule, the lowest concentration to inhibit growth in the assay with Escherichia coli [17] (MIC) was 8 µg/mL (≈ 20.9 µM).
Consider `C[C@H]1[C@H](NC(=O)/C(=N\OC(C)(C)C(=O)O)c2csc(N)n2)C(=O)N1S(=O)(=O)O` [AZTREONAM], for which the MIC against Providencia stuartii was found to be 0.015 µg/mL (≈ 0.0344 µM); in the assay on Morganella morganii [1] it was 0.015 µg/mL (≈ 0.0344 µM); against Serratia marcescens [2], 0.06 µg/mL (≈ 0.138 µM); against Escherichia coli [4], 0.06 µg/mL (≈ 0.138 µM); in assay [5], 0.002 µg/mL (≈ 0.00459 µM); with Morganella morganii [6], 0.015 µg/mL (≈ 0.0344 µM). Further, the MIC in the assay on Klebsiella pneumoniae [8] is 0.03 µg/mL (≈ 0.0689 µM); with Morganella morganii [9], 0.03 µg/mL (≈ 0.0689 µM); in the assay on Serratia marcescens [10] it was 0.25 µg/mL (≈ 0.574 µM); in the assay on Escherichia coli [11] it was 0.06 µg/mL (≈ 0.138 µM); in the assay on Klebsiella pneumoniae [12], 0.06 µg/mL (≈ 0.138 µM); in the assay on Citrobacter koseri, 0.03 µg/mL (≈ 0.0689 µM). The MIC with Escherichia coli [16] and with Escherichia coli [17] was 0.06 µg/mL (≈ 0.138 µM) each time.
